ChEMBL document CHEMBL1133748, “Synthesis and cytotoxic and antitumor activity of benzo[b]pyrano[3, 2-h]acridin-7-one analogues of acronycine” (J Med Chem, 2000)
“And” between values parts separate entries of the source, which are not always exact repeats. Equal entries are not always repeated.

Tests used:
L1210 = experiment: In vitro inhibition of L1210 cell proliferation.; format: functional, cell-based; conditions: Mus musculus
Summary of the method: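 L1210 murine leukemia cells grown in RPMI 1640 with 10% fetal calf serum, 2 mM glutamine, penicillin/streptomycin, 10 mM HEPES pH 7.4. Exposed 48 h to nine serial drug dilutions in triplicate. Microculture tetrazolium assay read-out. IC50 = concentration halving optical density versus untreated controls; mean of at least 2 separate experiments.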

Mus musculus [1] = experiment: Optimal therapeutic effect without toxicity in mice inoculated ip with P388 cells on day 0 with 12.5 mg/kg ip of compound on day 1; format: functional; conditions: route intraperitoneal
Mus musculus [2] = experiment: Optimal therapeutic effect without toxicity in mice inoculated ip with P388 cells on day 0 with 12.5 mg/kg iv of compound on day 1
Mus musculus [3] = experiment: Optimal therapeutic effect without toxicity in mice inoculated ip with P388 cells on day 0 with 200 mg/kg ip of compound on day 1; format: functional; conditions: route intraperitoneal
Mus musculus [4] = experiment: Optimal therapeutic effect without toxicity in mice inoculated ip with C38 cells on day 0 with 6.25 mg/kg iv of compound measured on day 31; format: functional, MC-38
Mus musculus [5] = experiment: Optimal therapeutic effect without toxicity in mice inoculated ip with P388 cells on day 0 with 12.5 mg/kg iv of compound on day 1; format: functional
Mus musculus [6] = experiment: Optimal therapeutic effect without toxicity in mice inoculated ip with C38 cells on day 0 with 3.12 mg/kg iv of compound measured on day 31; format: functional, MC-38

IC50 (L1210) [µM] | Structure (SMILES) | further results
1.7 | COc1cc2c(c3c1c(=O)c1cc4ccccc4cc1n3C)[C@@H](O)[C@@H](OC(=O)c1ccccc1)C(C)(C)O2 | 
0.5 | COc1cc2c(c3c1c(=O)c1cc4ccccc4cc1n3C)[C@@H](OC(C)=O)[C@@H](OC(=O)CC(C)C)C(C)(C)O2 | 
6 | Oc1cc(O)c2c(O)c3cc4ccccc4cc3nc2c1 | 
1.9 | COc1cc2c(c3c1c(=O)c1cc4ccccc4cc1n3C)[C@@H](O)[C@@H](OC(=O)CC(C)C)C(C)(C)O2 | 
1.9 | COc1cc2c(c3c1c(=O)c1cc4ccccc4cc1n3C)C=CC(C)(C)O2 [BENZO[B]ACRONYCINE] | 
8.5 | C=C1Oc2cc3c(c(OC)c2C1(C)C)c(=O)c1cc2ccccc2cc1n3C | 
4.9 | COc1c2c(cc3c1c(=O)c1cc4ccccc4cc1n3C)OC(C)(C)C=C2 | 
0.9 | CCC(=O)O[C@@H]1c2c(cc(OC)c3c(=O)c4cc5ccccc5cc4n(C)c23)OC(C)(C)[C@@H]1OC(=O)CC | 
3.2 | C=C1Oc2cc(O)c3c(O)c4cc5ccccc5cc4nc3c2C1(C)C | 

Further lines, the compound ahead of its results:

Structure (SMILES) | IC50 (L1210) [µM] | further results
COc1cc2c(c3c1c(=O)c1ccccc1n3C)[C@@H](OC(C)=O)[C@@H](OC(C)=O)C(C)(C)O2 (racemic) | 3.4 | T/C (survival) (Mus musculus [1]): 224%; T/C (survival) (Mus musculus [2]): 202%
COc1cc2c(c3c1c(=O)c1ccccc1n3C)C=CC(C)(C)O2 [ACRONINE] | 19.9 | T/C (survival) (Mus musculus [3]): 125%
C=C1Oc2cc(O)c3c(=O)c4cc5ccccc5cc4n(C)c3c2C1(C)C | 9 | 
C=C1Oc2cc(OC)c3c(=O)c4cc5ccccc5cc4n(C)c3c2C1(C)C | 14.1 | 
COc1cc2c(c3c1c(=O)c1cc4ccccc4cc1n3C)[C@@H](O)[C@@H](O)C(C)(C)O2 | 40.8 | 
COc1cc2c(c3c1c(=O)c1cc4ccccc4cc1n3C)[C@@H](OC(=O)CC(C)C)[C@@H](OC(=O)CC(C)C)C(C)(C)O2 | 0.5 | 
COc1cc2c(c3c1c(=O)c1cc4ccccc4cc1n3C)[C@@H](OC(C)=O)[C@@H](OC(=O)c1ccccc1)C(C)(C)O2 | 0.2 | 
Cn1c2cc3ccccc3cc2c(=O)c2c(O)cc3c(c21)C=CC(C)(C)O3 | 17.9 | 
COc1cc2c(c3c1c(=O)c1cc4ccccc4cc1n3C)[C@@H](OC(C)=O)[C@@H](OC(C)=O)C(C)(C)O2 | 0.6 | T/C (survival) (Mus musculus [1]; 12.5 mg/kg): 213% and 178%; T/C (tumor vol) (Mus musculus [4]): 4%
CC1(C)C=Cc2c(cc(O)c3c(O)c4cc5ccccc5cc4nc23)O1 | 10.2 | 
COc1cc2c(c3c1c(=O)c1cc4ccccc4cc1n3C)[C@H]1OC(=O)OC1C(C)(C)O2 (stereo partly drawn) | 0.02 | T/C (survival) (Mus musculus [1]): 327%; T/C (survival) (Mus musculus [5]): 157%; T/C (tumor vol) (Mus musculus [6]): 18%
